# Screening results deposited in PubChem by several laboratories.
# DNMT1 block = blocks human DNA methyltransferase DNMT1; AID 588458; P26358; DNMT1 molecular beacon, Hinp1I cleavage, fluorescence; inhibition (reported as % activation of signal), % at 10 µM; actives 0.83% (n = 360,000); in the data active = inhibition above about 50%
# Target sequence (P26358 504-1616 limits assumed): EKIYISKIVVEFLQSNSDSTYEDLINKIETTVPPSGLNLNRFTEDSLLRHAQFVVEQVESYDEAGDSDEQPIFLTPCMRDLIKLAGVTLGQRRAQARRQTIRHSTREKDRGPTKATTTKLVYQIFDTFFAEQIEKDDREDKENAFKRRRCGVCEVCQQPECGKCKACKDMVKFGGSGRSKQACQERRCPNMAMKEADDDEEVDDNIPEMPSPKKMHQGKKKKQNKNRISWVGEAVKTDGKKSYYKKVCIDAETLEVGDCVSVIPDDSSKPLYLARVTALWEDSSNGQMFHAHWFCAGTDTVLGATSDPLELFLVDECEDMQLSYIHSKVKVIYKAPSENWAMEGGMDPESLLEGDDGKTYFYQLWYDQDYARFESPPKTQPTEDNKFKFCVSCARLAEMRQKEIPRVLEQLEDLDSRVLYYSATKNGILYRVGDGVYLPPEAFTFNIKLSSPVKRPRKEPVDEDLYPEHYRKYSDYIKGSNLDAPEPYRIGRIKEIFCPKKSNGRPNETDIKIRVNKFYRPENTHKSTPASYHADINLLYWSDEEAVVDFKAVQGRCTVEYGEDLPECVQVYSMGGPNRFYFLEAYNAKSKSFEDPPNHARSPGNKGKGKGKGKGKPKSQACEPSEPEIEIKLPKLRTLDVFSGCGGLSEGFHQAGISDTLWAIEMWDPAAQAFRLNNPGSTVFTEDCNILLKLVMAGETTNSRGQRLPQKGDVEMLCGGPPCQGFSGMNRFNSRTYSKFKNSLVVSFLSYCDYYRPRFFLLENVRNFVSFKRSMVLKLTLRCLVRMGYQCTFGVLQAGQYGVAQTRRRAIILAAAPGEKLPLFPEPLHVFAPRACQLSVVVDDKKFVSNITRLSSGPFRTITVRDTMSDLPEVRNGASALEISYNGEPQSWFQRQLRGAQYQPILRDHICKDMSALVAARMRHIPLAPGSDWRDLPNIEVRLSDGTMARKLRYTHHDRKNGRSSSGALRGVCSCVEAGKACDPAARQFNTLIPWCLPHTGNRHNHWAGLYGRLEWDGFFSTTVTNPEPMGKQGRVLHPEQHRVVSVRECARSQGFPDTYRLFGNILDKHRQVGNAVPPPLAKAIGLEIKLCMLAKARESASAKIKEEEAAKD
# LMPTP block = LMPTP (human) inhibition. actives 0.22% (n = 360,000). AID 651560. inhibition, % at 20 µM. recombinant LMPTP-A, OMFP fluorogenic substrate, fluorescence intensity. P24666;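 active = compounds that cut the enzyme signal by at least half of the control window in the single-dose screen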
#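 material = LMPTP-A | quantity = 0.625 nM enzyme | reagent = OMFP substrate, 400 µM final | buffer or medium = Bis-Tris pH 6.0, DTT, detergent | detection = endpoint fluorescence intensity from OMFP dephosphorylation | dosing = single 20 µM dose | read-out basis = % inhibition relative to no-enzyme and uninhibited control wells | control set = no-enzyme and uninhibited controls | timing = 50 min at room temperature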
# SUMO1-SIM PPI = modulators of human SUMO1-mediated protein-protein interactions | actives 0.33% (n = 360,000) | inhibition, % at 20 µM | P63165 | SUMO1 binding to a labelled peptide, TR-FRET, 1 h; in the data active = inhibition above about 37%
# STEP inh = blocks human striatal-enriched tyrosine phosphatase; recombinant STEP, OMFP fluorogenic substrate, fluorescence; P54829; AID 588621; inhibition, % at 20 µM; actives 0.25% (n = 360,000);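 active = inhibition at 20 µM, scaled per plate between control wells, above about 37%, limit read from the data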
#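 Assay system: isolated STEP enzyme. Buffer or medium: pH 6.0 Bis-Tris with DTT and Tween 20. Also added: fluorogenic phosphatase substrate OMFP at 25 µM final. Dosing: 20 µM, 1% DMSO. Timing: 20 min reaction, room temperature, in the dark. Measured by: fluorescence intensity, excitation 480 nm, emission 540 nm. Evaluation: normalized % inhibition.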
# GRK2 inh = inhibitors of human GRK2 displacing RNA aptamer | bead flow cytometry, FAM-aptamer displacement from GRK2 | inhibition of aptamer binding, % at 10 µM | actives 0.59% (n = 330,000);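 active = inhibition of aptamer binding above 40%, roughly 3 SD of noise, on plates passing a quality check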;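 also: median bead fluorescence of bound FAM aptamer so fluorescent compounds give negative values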
# Scp1 inh = Scp-1 (human) phosphatase inhibition. Recombinant Scp1, phosphopeptide, malachite green phosphate absorbance. inhibition, % at 20 µM. actives 0.88% (n = 340,000);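 active = inhibition above about 50% at 20 µM, limit read from the data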
#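 Test system: SCP-1 catalytic domain; Buffer or medium: Acidic Tris acetate buffer with magnesium and detergent; Also added: Phosphorylated 17-residue peptide substrate; Compound: single 20 µM dose, 1% DMSO; Schedule: enzyme reaction 45 min at room temperature, colour 5 min, stabilisation 30 min; Signal: Phosphate-binding colour reagent, absorbance read at 630 nm.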
# Scp-1 conf = Scp-1 (human) inhibition, single-dose confirmed; actives 61% (n = 2,500); recombinant SCP-1 catalytic domain, phosphate release, malachite green absorbance; AID 540281; inhibition, % at 20 µM; shares compounds with Scp1 inh
# Scp-1 MG ctr = interferes with malachite green readout, flagging false Scp-1 hits | 2,500 tested, under 10 active | shares compounds with Scp1 inh | apparent inhibition (interference), % at 20 µM | Colorimetric interference counterscreen, malachite green absorbance 630 nm;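 also: compounds added after enzyme reaction finished so only phosphate colour detection is probed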
# Scp-1 Tm shift = Scp-1 (human) binding by thermal shift | shares compounds with Scp1 inh | thermal shift relative to vanadate control, % at 40 µM | actives 25% (n = 1,500) | AID 540329 | Recombinant SCP1, Sypro Orange thermal shift Tm;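 active = substances whose mean melting-temperature shift, as a percentage of the reference inhibitor's shift, reaches about 5.3%, limit read from the data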
# Hits are given with their value; 0 = inactive; - = no result given. An excerpt weighted towards active compounds, which were near 2.1% of everything screened.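 The calls were made as follows, unless noted: active = inhibition of at least 30% at 20 µM; inactive = the rest.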
SMILES,DNMT1 block,LMPTP block,SUMO1-SIM PPI,STEP inh,GRK2 inh,Scp1 inh,Scp-1 conf,Scp-1 MG ctr,Scp-1 Tm shift
C[C@H](CO)N1C[C@H](C)[C@@H](CN(C)Cc2ccc(Oc3ccccc3)cc2)Oc2c(NS(=O)(=O)c3cn(C)cn3)cccc2C1=O,0,0,0,0,0,50,0,0,-
O=C1CCC(CCC(=O)N2CCCC(C(=O)c3cccc(C(F)(F)F)c3)C2)=NN1 (stereo not given),0,0,0,0,0,0,0,0,-
CCCc1nc2ccc(Cl)cn2c1Cc1ccsc1,0,0,0,0,-,-,-,-,-
C=CCOc1c(Br)cc(/C=N/n2c(CC)n[nH]c2=S)cc1Br,0,0,0,0,0,72,0,0,-
COc1cccc(-c2cc(C(F)(F)F)nc(-n3cc(C)cn3)n2)c1,0,0,0,0,0,55.2,0,0,-
CCOC(=O)c1cccc(NC(=O)Cn2cc3c(n2)CCC(C)C3)c1 (stereo not given),0,0,0,0,0,68,0,0,-
O=[N+]([O-])c1ccc(O)c(/C=N/NC(=S)Nc2ccc(Cl)cc2Cl)c1,0,0,0,0,0,0,-,-,-
CC(=O)c1ccccc1NS(=O)(=O)c1cccc2nsnc12,51.1,68.1,0,96.7,0,80.0,51.3,0,0
CCN(CC(=O)Nc1ccc(NC(C)=O)cc1)C(=O)C1CC1,0,0,0,0,-,-,-,-,-
Nc1cc(N)cc(C(=O)c2ccccc2)c1,0,0,0,0,-,-,-,-,-
O=C(Cn1c(=O)cnc2ccccc21)Nc1ccccc1N1CCOCC1,0,0,0,0,0,0,-,-,-
COc1nc(=O)n(C2CCCO2)cc1C (stereo not given),0,0,0,0,-,85,0,0,-
CCOC(=O)[C@]12CCCC=C1N(Cc1cccc3ccccc13)C(=O)[C@H](CC(=O)N1CCCCC1)C2,-,0,0,-,-,-,-,-,-
COc1ccc(/C=N/NC(=O)c2ccc(O)cc2O)cc1CSc1ccccn1,0,0,0,0,0,57,64,0,0
O=[N+]([O-])c1cc(S(=O)(=O)Nc2ccccc2)ccc1Nc1ccccc1,0,0,0,0,-,61,0,0,-
CCn1c(SCC(=O)N(C)c2c(N)n(Cc3ccccc3)c(=O)[nH]c2=O)nnc1-c1cccs1,0,0,0,0,-,-,-,-,-
O=C(CN1C(=O)NC2(CCCCCC2)C1=O)Nc1ccc(Cl)cc1Cl,0,0,0,0,0,0,-,-,-
COc1ccc(/C=C/C(=O)Oc2cccc(/C=N/NC(=O)c3cccc(F)c3)c2)cc1,0,0,0,0,0,87,37,0,0
O=C1NC2c3c(Cl)sc(Cl)c3C(=O)C2O1 (stereo not given),91.1,0,0,0,-,78.9,71.2,0,18.1
C=C(CC[C@@H](O)C(C)(C)O)[C@H]1CC[C@]2(C)[C@@H]1CCC1[C@@]3(C)CCC(=O)C(C)(C)C3CC[C@]12C (stereo not given in full),0,0,0,0,0,0,-,-,-
COC(=O)C[C@@H]1C=C[C@@H](NC(C)=O)[C@@H](CO)O1,-,0,0,-,-,-,-,-,-
C[n+]1c(/C=C/c2ccc(O)cc2)ccc2ccccc21,0,0,0,0,0,51.0,0,0,-
O=C(COC(=O)c1ccc(Cl)c(S(=O)(=O)N2CCCCC2)c1)NCc1ccco1,0,0,0,0,0,71.2,44.6,0,0
Cc1nnc(SCC(=O)Nc2sccc2C#N)s1,0,0,0,0,0,60,40,0,0
